PMC8788976 (Veterinary Medicine and Science, 2021)

Tests used:
[1] = test system: COX-2 enzymes isolated from sheep placenta; conditions: ref Wagemakers et al., 2009; cited from earlier work
[2] = Plasma concentrations in the single dose arthritis induction study; type: in vivo, Beagle dogs
Procedure, shortened: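 Ten male Beagles (23–36 months, 9–12 kg); six received oral 4 mg/kg on day 0 and again on day 12. Urate crystal suspension injected into the stifle joint on days 0 (2 h post-dose), 2, 7, 14 and 21. Jugular blood taken at each injection time and processed as for plasma PK. Parent and pyrazol metabolite quantified by HPLC-MS/MS.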

[3] = Population PK model of enflicoxib and pyrazol metabolite; design: species or system Beagle dogs
Procedure, shortened: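 Population PK model built from two sources. Toxicokinetic data: 228 samples from 12 Beagles, days 1 and 28, daily 1 or 4 mg/kg. PK data: 341 parent/metabolite samples from 26 Beagles in the oral PK and two arthritis studies. Structure: two-compartment parent (first-order absorption with lag, first-order elimination) and three-compartment metabolite. Body weight included as covariate. Evaluated by visual predictive check (90% intervals); parameter CIs from non-parametric bootstrap.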

[4] = Single oral dose pharmacokinetic study in Beagle dogs; type: in vivo; conditions: for AUC 24h / AUC last / C max: mean ± SD; for T last / T max: median (range)
Procedure, shortened: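 Single oral dose of 1 or 4 mg/kg given as micronised drug in gelatine capsules, followed by 5 ml water; dogs fasted overnight until 4 h post-dose. Jugular blood taken pre-dose, at 0.25–12 h, then daily to day 21. K3-EDTA plasma (2500 g, 15 min, 4°C) stored at −80°C. Parent and pyrazol metabolite measured by SPE then HPLC-MS/MS (celecoxib internal standard). Non-compartmental analysis: Cmax observed; AUC by linear trapezoidal rule; AUCinf extrapolated using the terminal rate constant.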

[5] = test system: urate crystal-induced acute arthritis; type: in vivo, Beagle dogs; conditions: plasma level, acute arthritis induction model in dogs
Procedure, shortened: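 Efficacy dataset: 18 enflicoxib-treated dogs from both urate arthritis studies, giving 71 paired observations of plasma parent or pyrazol metabolite level and lameness score taken at the same time. These pairs were linked to the population PK model to define the minimum effective plasma concentration.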

[6] = Plasma concentrations in the repeated dose arthritis induction study; type: in vivo, Beagle dogs
Procedure, shortened: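 Twelve male Beagles given oral 8 mg/kg on day 0, then 4 mg/kg weekly on days 7, 14 and 21, with stifle urate crystal inductions during the study. Jugular blood taken at time points including each intra-articular injection, and through day 56. Plasma processed as in the PK study. Pyrazol metabolite quantified by SPE then HPLC-MS/MS; values reported as mean ± SD.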

[7] = test system: urate crystal-induced acute arthritis; assay: Single dose arthritis induction study; type: in vivo, Beagle dogs
Procedure, shortened: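 Male Beagles (23–36 months, 9–12 kg). Groups: six dogs oral 4 mg/kg on days 0 and 12; three dogs reference coxib 2 mg/kg on days 0 and 14; one dog untreated. Stifle urate crystal injections on days 0 (2 h post-dose), 2, 7, 14 and 21. Blinded scoring before and 0.5–12 h after each injection. Standing plus walking lameness summed as CLS; pain scored on palpation.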

## NS(=O)(=O)c1ccc(-n2nc(C(F)(F)F)cc2-c2ccc(F)cc2F)cc1 [Pyrazol metabolite]
[1]
  selectivity for COX-2 versus COX-1: more than 250 fold
[2]; day 0, single 4 mg/kg enflicoxib, average ± SD
  plasma concentration: 59 ± 34 ng/mL
[2]; day 2, single 4 mg/kg enflicoxib, average ± SD
  plasma concentration: 207 ± 191 ng/mL
[2]; day 7, single 4 mg/kg enflicoxib, average ± SD
  plasma concentration: 321 ± 241 ng/mL
[2]; day 14, after second 4 mg/kg dose on day 12, average ± SD
  plasma concentration: 492 ± 240 ng/mL
[2]; day 21, after second 4 mg/kg dose on day 12, average ± SD
  plasma concentration: 398 ± 172 ng/mL
[3]; apparent clearance of pyrazol metabolite, bootstrap
  CLM/F (θ7), Bootstrap Median: 0.111 L/h
[3]; apparent clearance of pyrazol metabolite, θ7·(WGT/9.9)^0.75
  CLM/F (θ7), Value: 0.111 L/h
[3]; central compartment, assumed the same as that of enflicoxib
  VM/F (θ4), Value: 6.59 L
[3]; central compartment, bootstrap
  VM/F (θ4), Bootstrap Median: 6.60 L
[3]; central-deep peripheral, bootstrap
  CLM2/F (θ12), Bootstrap Median: 0.132 L/h
[3]; central-shallow peripheral, bootstrap
  CLMP/F (θ8), Bootstrap Median: 13.2 L/h
[3]; deep peripheral compartment, bootstrap
  VM2/F (θ13), Bootstrap Median: 13.5 L
[3]; deep peripheral compartment, θ13·(WGT/9.9)^1.0
  VM2/F (θ13), Value: 13.4 L
[3]; distribution clearance central-deep peripheral, θ12·(WGT/9.9)^0.75
  CLM2/F (θ12), Value: 0.131 L/h
[3]; distribution clearance central-shallow peripheral, θ8·(WGT/9.9)^0.75
  CLMP/F (θ8), Value: 13.2 L/h
[3]; population PK model
  estimated terminal half-life: 13.8 days
[3]; random parameter, %CV
  Inter-individual variability on CLM/F, Value: 31%
  Residual variability, Value: 20%
[3]; random parameter, bootstrap
  Inter-individual variability on CLM/F, Bootstrap Median: 31%
  Residual variability, Bootstrap Median: 20%
[3]; shallow peripheral compartment, bootstrap
  VMP/F (θ9), Bootstrap Median: 29.33 L
[3]; shallow peripheral compartment, θ9·(WGT/9.9)^1.0
  VMP/F (θ9), Value: 29.3 L
[4]; single oral enflicoxib 1 mg/kg
  AUC 24h: 1104 ± 502 ng·h/mL
  AUC last: 40,784 ± 10,228 ng·h/ml
  C max: 165.8 ± 48.5 ng/mL
  T last: 480 h
  T max: 132.0 (96–168) h
[4]; single oral enflicoxib 4 mg/kg
  AUC 24h: 2647 ± 1322 ng·h/mL
  AUC last: 132,329 ± 33,065 ng·h/ml
  C max: 577.0 ± 203.4 ng/mL
  T last: 480 h
  T max: 132.0 (96–168) h
[4]; single oral enflicoxib 1 or 4 mg/kg, not adequately determinable
  terminal half-life read from the graphic profile: around 14 days
[5]
  Minimum Effective Concentration (MEC): 411 ng/mL
[6]; day 23, 8 mg/kg loading, 4 mg/kg on days 7, 14, 21
  maximum plasma level: 1748 ± 334 ng/mL
[6]; day 56, 28 days after last dose administration
  plasma level at end of experimental period: 348 ± 152 ng/mL

## NS(=O)(=O)c1ccc(-n2nc(C(F)(F)F)cc2-c2ccc(F)cc2)cc1 [mavacoxib]
[7]; days 0 and 7, mavacoxib 2 mg/kg on days 0 and 14
  lameness and pain after induction: some degree of lameness and pain
[7]; days 14 and 21, after second administration on day 14, mavacoxib 2 mg/kg
  lameness or pain after induction: none or mild lameness or pain
